Results from ChEMBL document CHEMBL2311473, “Characterization of antimicrobial, cytotoxic, and antiendotoxin properties of short peptides with different hydrophobic amino acids at "a" and "d" positions of a heptad repeat sequence” (J Med Chem, 2013).
≈ marks a conversion by molar mass, not a printed value. Calls of active or inactive are those of the source. The rule behind the calls is not given here.

Legend:
[1] = Binding affinity to PE/PG lipid vesicles assessed as increase in helical structure at 36 uM by circular dichroism analysis; format: physicochemical
How it was run: (§1)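 Peptides (~36 μM) with ~500 μM PC/Chol (8:1 w/w) or PE/PG (7:3 w/w) vesicles. CD spectra 250–190 nm at ~30 °C in 0.2 cm cuvette; 4–6 scans averaged at 20 nm/min, 0.5 nm interval.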

[2] = tested on: Staphylococcus aureus; assay: Bactericidal activity against Staphylococcus aureus ATCC 9144 assessed as induction of membrane depolarization at up to 7 uM by DiSC3(5) staining-based fluorescence assay; format: functional, organism-based
How it was run: (§2)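 Membrane potential dye diS-C3-5 preincubated 1 h with hRBC or S. aureus suspensions; I0 is steady-state fluorescence after this incubation. Peptide then added at varying concentrations. Depolarization expressed as percentage fluorescence recovery (Ft) versus peptide concentration.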

[3] = tested on: Cryptococcus neoformans; assay: Antifungal activity against Cryptococcus neoformans after 72 hrs by NCCLS microbroth dilution method; format: functional
How it was run: (§3)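 Microbroth dilution in MOPS-buffered RPMI 1640 following NCCLS guidelines. Inoculum 1−5 × 10^3 cells/mL, peptide range 50−0.36 (mass/mL). Plates held in a moist chamber at 35 °C and A492 read after 48 h (Candida spp.), 72 h (A. fumigatus, S. schenckii, C. neoformans) or 96 h (T. mentagrophytes). MIC taken as 90% growth inhibition versus growth control.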

[4] = Induction of dissipation of diffusion potential in PC/Chol lipid vesicles by fluorescence assay; format: physicochemical
How it was run: (§4)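 SUVs of PC/Chol (8:1 w/w) or PE/PG (7:3 w/w) treated with peptide. Dissipation of diffusion potential taken as percentage fluorescence recovery ~5 min after peptide addition, with valinomycin used for reference levels. Plotted against peptide/lipid molar ratio.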

[5] = Drug uptake in human RBC assessed as membrane localization at 9 uM after 10 to 30 mins by confocal microscopic analysis; format: ADME; conditions: erythrocyte
How it was run: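 Fresh hRBCs (3% in PBS) incubated with NBD-labeled peptide (~9.0 μM) for 10–30 min at 37 °C. Washed, fixed in 2% paraformaldehyde 10 min, and imaged by confocal microscopy at constant photomultiplier setting.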

[6] = tested on: Candida albicans; assay: Antifungal activity against Candida albicans after 48 hrs by NCCLS microbroth dilution method; format: functional; how it was run: as §3
[7] = tested on: RAW264.7; assay: Antiinflammatory activity in mouse RAW264.7 cells assessed as downregulation of LPS-induced iNOS2 expression at 4.5 uM after 24 hrs by Western blotting analysis; format: functional, cell-based
How it was run: (§5)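 RAW 264.7 cells (~2 × 10^5) stimulated with LPS 1 μg/mL plus peptide 4.5 μM for 24 h. Cells washed in ice-cold PBS and lysed in Laemmli buffer. SDS-PAGE (8% gel iNOS-2, 12% TNF-α), nitrocellulose transfer, alkaline phosphatase secondary with NBT/BCIP. Band densities normalized to β-actin. LPS-only and untreated cells served as controls.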

[8] = tested on: Staphylococcus epidermidis; assay: Antibacterial activity against Staphylococcus epidermidis NRRL B-4268 after 18 hrs by broth dilution method; format: functional; conditions: NRRL B-4268, 18 h
How it was run: (§6)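 Bacteria grown aerobically at 37 °C in Mueller-Hinton broth to mid-log phase (OD600), diluted to ~10^6 cfu/mL, then mixed 1:1 with 2-fold serial peptide dilutions in water. Incubation ~18 h at 37 °C before MIC read-out (μM).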

[9] = tested on: Escherichia coli; assay: Bactericidal activity against Escherichia coli ATCC 10536 assessed as induction of membrane damage at 5 uM after 30 mins by propidium iodide staining-based flow cytometric analysis; format: functional, organism-based
How it was run: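 Mid-log E. coli incubated with peptide (~5.0 μM) 30 min at 37 °C with shaking. Cells washed twice in PBS, stained with propidium iodide 30 min at 4 °C, washed and resuspended. 10000 events per sample by flow cytometry, compared with peptide-free control.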

[10] = tested on: Lipopolysaccharide (LPS); assay: Binding affinity to LPS assessed as inhibition of LPS-induced LAL enzyme activation at 4.5 uM after 30 mins by spectrophotometric analysis
How it was run: (§7)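 Chromogenic limulus amoebocyte lysate endotoxin kit. Peptide binding to LPS estimated from inhibition of LPS-induced LAL enzyme activation, i.e. reduced substrate colour, and reported as percentage LPS binding.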

[11] = tested on: Trichophyton mentagrophytes; assay: Antifungal activity against Trichophyton mentagrophytes after 96 hrs by NCCLS microbroth dilution method; format: functional; how it was run: as §3
[12] = Binding affinity to PC/Chol lipid vesicles assessed as decrease in acrylamide-induced tryptophan fluorescence quenching at 1 uM; format: physicochemical
How it was run: (§8)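 Acrylamide quencher added in aliquots from 3.0 M stock to peptide with PC/Chol (8:1) or PE/PG (7:3) SUVs, peptide/lipid 1:100. Trp excited at 295 nm. Values corrected for dilution and vesicle-blank scatter, then fitted to Stern–Volmer F0/F = 1 + KSV[Q].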

[13] = tested on: Sporothrix schenckii; assay: Antifungal activity against Sporothrix schenckii after 72 hrs by NCCLS microbroth dilution method; format: functional; how it was run: as §3
[14] = tested on: Bacillus subtilis; assay: Antibacterial activity against Bacillus subtilis ATCC 6633 after 18 hrs by broth dilution method; format: functional; conditions: ATCC 6633, 18 h; how it was run: as §6
[15] = tested on: RAW264.7; assay: Antiinflammatory activity in mouse RAW264.7 cells assessed as inhibition of LPS-induced NO production at 3 uM by Griess method; format: functional; parameters: scale not given: the % may be the effect or the level left
How it was run: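 RAW 264.7 cells plated at 5 × 10^5/well and exposed to LPS (E. coli 0111:B4, 1 μg/mL) together with peptide at varying doses. Cells with and without LPS served as maximum and basal NO controls. Nitrite in the supernatant measured by Griess reagent at 548 nm against a sodium nitrite standard curve, and percent inhibition of NO calculated.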

[16] = tested on: Escherichia coli; assay: Drug uptake in Escherichia coli ATCC 10536 assessed as membrane localization at 3 uM after 30 mins by confocal microscopic analysis; format: ADME, organism-based; conditions: in vivo, 0.5 h
How it was run: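 E. coli (~10^6 CFU/mL) in LB incubated with fluorescent-labeled peptide (~3.0 μM) for half an hour. Cells centrifuged, washed and imaged by confocal microscopy (DIC and fluorescence).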

[17] = tested on: RAW264.7; assay: Antiinflammatory activity in mouse RAW264.7 cells assessed as inhibition of LPS-induced IL6 secretion at 1.5 to 4.5 uM after 12 hrs by ELISA; format: functional, cell-based
How it was run: (§9)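 RAW 264.7 cells treated with LPS alone or LPS plus peptide. TNF-α and IL-6 measured by ELISA in culture supernatant and expressed as percentage inhibition of LPS-induced secretion. Mean of three independent experiments, SD shown.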

[18] = tested on: Staphylococcus aureus; assay: Antibacterial activity against Staphylococcus aureus ATCC 9144 after 18 hrs by broth dilution method; format: functional; conditions: ATCC 9144, 18 h; how it was run: as §6
[19] = tested on: RAW264.7; assay: Antiinflammatory activity in mouse RAW264.7 cells assessed as inhibition of LPS-induced TNFalpha secretion at 1.5 to 4.5 uM after 12 hrs by ELISA; format: functional, cell-based; how it was run: as §9
[20] = tested on: Lipopolysaccharide (LPS); assay: Binding affinity to LPS assessed as increase in helical structure at 36 uM by circular dichroism analysis
How it was run: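 CD spectra of peptides (36 μM) recorded alone and with LPS at 3.8 and 6.25 μM.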

[21] = tested on: Escherichia coli; assay: Antibacterial activity against Escherichia coli ATCC 10536 after 18 hrs by broth dilution method; format: functional; conditions: ATCC 10536, 18 h; how it was run: as §6
[22] = Induction of dissipation of diffusion potential in PE/PG lipid vesicles by fluorescence assay; format: physicochemical; how it was run: as §4
[23] = Cytotoxicity against human RBC assessed as induction of membrane damage at 25 uM after 5 mins by annexin V-FITC staining-based FACS flow cytometric analysis; format: cell-based; conditions: erythrocyte
How it was run: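 hRBCs (~3.0 × 10^7 cells/mL) treated with peptide (~25.0 μM) for 5 min at room temperature. Stained with FITC-annexin V and analysed by flow cytometry, 10000 events, compared with untreated control.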

[24] = tested on: Aspergillus fumigatus; assay: Antifungal activity against Aspergillus fumigatus after 72 hrs by NCCLS microbroth dilution method; format: functional; how it was run: as §3
[25] = tested on: Klebsiella pneumoniae; assay: Antibacterial activity against Klebsiella pneumoniae ATCC 27736 after 18 hrs by broth dilution method; format: functional; conditions: ATCC 27736, 18 h; how it was run: as §6
[26] = tested on: Lipopolysaccharide (LPS); assay: Binding affinity to LPS assessed as inhibition of LPS-induced LAL enzyme activation at 18 uM after 30 mins by spectrophotometric analysis; how it was run: as §7
[27] = Binding affinity to PE/PG lipid vesicles assessed as decrease in decrease in acrylamide-induced tryptophan fluorescence quenching at 1 uM; format: physicochemical; how it was run: as §8
[28] = Cytotoxicity against human RBC assessed as induction of membrane depolarization at up to 16 uM by DiSC3(5) staining-based fluorescence assay; format: cell-based; conditions: erythrocyte; how it was run: as §2
[29] = Cytotoxicity against human RBC assessed as hemolysis at 60 uM; format: cell-based, Erythrocyte; conditions: red blood cells (RBC), read-out: Activity
How it was run: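 hRBCs in PBS exposed to peptide. Hemoglobin release read as supernatant absorbance at 540 nm. Hemolysis % = (Asample − Ablank)/(Atriton − Ablank) × 100, with PBS blank and 0.2% Triton X-100 (final) as 100% reference.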

[30] = tested on: Lipopolysaccharide (LPS); assay: Binding affinity to FITC-tagged LPS assessed as induction of disintegration up to 40 uM by […]; conditions: in the assay text read “fluorescence dequenching” for “circular dichroism”
How it was run: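 FITC-LPS (0.5 μg/mL) titrated with increasing peptide concentrations. Disaggregation read as dequenching, i.e. rise in FITC fluorescence, monitored after each addition until emission reached equilibrium.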

[31] = tested on: NIH3T3; assay: Cytotoxicity against mouse 3T3 cells assessed as cell viability up to 25 uM by MTT assay; format: cell-based
How it was run: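 Murine 3T3 fibroblasts, grown in DMEM/IMDM with 10% FCS at 37 °C, 5% CO2, seeded at 10000 cells/well. Viability after peptide exposure measured by MTT (mitochondrial dehydrogenase) across a dose range.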

[32] = Binding affinity to PE/PG lipid vesicles assessed as induction of large blue shift at 1 uM by fluorescence assay; format: physicochemical
[33] = tested on: Lipopolysaccharide (LPS); assay: Binding affinity to LPS assessed as inhibition of LPS-induced LAL enzyme activation at 9 uM after 30 mins by spectrophotometric analysis; how it was run: as §7
[34] = Binding affinity to PC/Chol lipid vesicles assessed as induction of large blue shift at 1 uM by fluorescence assay; format: physicochemical
[35] = Binding affinity to PC/Chol lipid vesicles assessed as increase in helical structure at 36 uM by circular dichroism analysis; format: physicochemical; how it was run: as §1
[36] = tested on: Pseudomonas aeruginosa; assay: Antibacterial activity against Pseudomonas aeruginosa ATCC BAA-427 after 18 hrs by broth dilution method; format: functional; conditions: ATCC BAA-427, 18 h; how it was run: as §6
[37] = tested on: Candida parapsilosis; assay: Antifungal activity against Candida parapsilosis ATCC 22019 after 48 hrs by NCCLS microbroth dilution method; format: functional; conditions: Lodderomyces parapsilosis, ATCC 22019, 48 h; how it was run: as §3
[38] = tested on: Staphylococcus aureus; assay: Antibacterial activity against methicillin-resistant Staphylococcus aureus after 18 hrs by broth dilution method; format: functional; how it was run: as §6
[39] = tested on: RAW264.7; assay: Antiinflammatory activity in mouse RAW264.7 cells assessed as downregulation of LPS-induced TNFalpha expression at 4.5 uM after 24 hrs by Western blotting analysis; format: functional, cell-based; how it was run: as §5

## CC(C)C[C@H](N)C(=O)O [LEUCINE]
[1]
  Activity: Active
[2]
  Activity: Active
[3]
  MIC: 6.1 µM (≈ 0.8 µg/mL)
[4]
  Activity: Active
[5]
  Drug uptake: Active
[6]
  MIC: 3.1 µM (≈ 0.407 µg/mL)
[7]
  Activity: Active
[8]
  MIC: 12.1 µM (≈ 1.59 µg/mL)
[9]
  Activity: Active
[10]
  inhibition: 72%
[11]
  MIC: 1.56 µM (≈ 0.205 µg/mL)
[12]
  Activity: Active
[13]
  MIC: 1.56 µM (≈ 0.205 µg/mL)
[14]
  MIC: 10.5 µM (≈ 1.38 µg/mL)
[15]
  Activity: 90%
[16]
  Drug uptake: Active
[17]
  inhibition: Active
[18]
  MIC: 6.25 µM (≈ 0.82 µg/mL)
[19]
  inhibition: Active
[20]
  Activity: Active
[21]
  MIC: 6.25 µM (≈ 0.82 µg/mL)
[22]
  Activity: Active
[23]
  Activity: Toxic
[24]
  MIC: 3.1 µM (≈ 0.407 µg/mL)
[25]
  MIC: 6.2 µM (≈ 0.813 µg/mL)
[26]
  inhibition: Active
[27]
  Activity: Active
[28]
  Activity: Toxic
[29]
  hemolysis at 60 µM: 80%
[30]
  Activity: Active
[31]
  Activity: Toxic
[32]
  Activity: Active
[33]
  inhibition: 90%
[34]
  Activity: Active
[35]
  Activity: Active
[36]
  MIC: 11.2 µM (≈ 1.47 µg/mL)
[37]
  MIC: 3 µM (≈ 0.394 µg/mL)
[38]
  MIC: 6.25 µM (≈ 0.82 µg/mL)
[39]
  Activity: Active
